The values below come from ChEMBL document CHEMBL3525987, “Assessment of exposure of metabolites in preclinical species and humans at steady state from the single-dose radiolabeled absorption, distribution, metabolism, and excretion studies: a case study” (Drug Metab Dispos, 2012).

What all share (details): in vivo
The test system of data set [1] is Rattus norvegicus. The data set is described as follows: Cmax as total radioactivity in male Sprague-Dawley rat plasma at 10 mg/kg, po administered as single dose via gavage by LC-MS/MS analysis. In kind it is ADME, organism-based. On the set-up: dose 10 mg/kg, dosed compound name [14C]lixivaptan, route oral. Put shortly:
(§1)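 Jugular-cannulated Sprague-Dawley rats (5/gender) were fasted 18 h and gavaged once with 10 mg/kg [14C]lixivaptan suspended in water/pluronic F68. K2EDTA blood was taken at 0.25–168 h, with donor blood replaced from 1 h on. Total radioactivity was read by LSC (ng-equiv/ml) and parent by validated LC-MS/MS. Noncompartmental Cmax, log-linear kel and trapezoidal AUC followed.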

Data set [2] has as its system Rattus norvegicus. The data set is described as follows: AUC(0 to t) as total radioactivity in male Sprague-Dawley rat plasma at 10 mg/kg, po administered as single dose via gavage by LC-MS/MS analysis. Type of data set: ADME, organism-based. Further details: dose 10 mg/kg, dosed compound name [14C]lixivaptan, route oral. Put shortly:
as §1

In data set [3] the test system is Canis familiaris. In words: Tmax as total radioactivity in male beagle dog plasma at 10 mg/kg, po administered as single dose by LC-MS/MS analysis. Further details: dose 10 mg/kg, dosed compound name [14C]lixivaptan, route oral. In kind it is ADME, organism-based, Canis lupus familiaris. The method in brief:
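Male beagles given 10 mg/kg [14C]drug oral suspension; jugular K2EDTA blood at 0.25-168 h. Parent by validated LC-MS/MS, total radioactivity by LSC; Tmax observed; t1/2 = 0.693/kel from terminal log-linear regression.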

Data set [4] relates to Homo sapiens. The data set is described as follows: Total drug recovery in human at […], po administered as single dose measured after 168 hrs by liquid scintillation counting. Type of data set: ADME, organism-based. On the set-up: dosed compound name [14C]lixivaptan, route oral. Put shortly: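 Healthy male volunteers given a single 100 mg (200 μCi) oral dose as 2×50-mg capsules with 250 ml water, fasted ≥10 h before and 4 h after dosing. Urine collected at 0-4, 4-8, 8-12, 12-24 h, then every 24 h to 168 h; feces collected as passed to 168 h. Feces homogenized (20% w/w) and combusted; radioactivity measured by LSC.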

A short description of data set [5]: Drug recovery in urine of male Sprague-Dawley rat at 10 mg/kg, po administered as single dose via gavage measured after 168 hrs by liquid scintillation counting. Further details: dose 10 mg/kg, dosed compound name [14C]lixivaptan, route oral. In kind it is ADME, organism-based. Put shortly:
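Intact SD rats (3/gender) dosed by gavage with [14C]drug 10 mg/kg (10 ml/kg, pluronic F68/water), housed in metabolism cages; urine and feces at 0-8, 8-24 h, then every 24 h to 7 days. Urine counted by LSC; feces homogenized 20% w/w in water, combusted, trapped CO2 counted; cage wash/debris included; % of dose.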

As usually defined, the Tmax is the time at which the peak concentration occurs. Take `Cc1ccc(F)cc1[14C](=O)Nc1ccc(C(=O)N2Cc3cccn3Cc3ccccc32)c(Cl)c1`: in data set [1], the Cmax worked out at 2820 ngequiv/ml. Further, in data set [2], the AUCt worked out at 65700 ng.Eq.hr/ml. For the same compound, the Tmax in data set [3] came out at 1.8 h. Besides, the Radiolabel recovery was determined as 84.2% in data set [4] and 5.77% in data set [5].
